According to ChEMBL document CHEMBL1136726, “Synthesis and characterization of iodine-123 labeled 2beta-carbomethoxy-3beta-(4'-((Z)-2-iodoethenyl)phenyl)nortropane. A ligand for in vivo imaging of serotonin transporters by single-photon-emission tomography” (J Med Chem, 2003):
“And” between values parts separate entries of the source, which are not always exact repeats. Equal entries are not always repeated.

Experiments:
Rattus norvegicus [1] = assay: Distribution of radioactivity in rat brain striatum 60 min after intravenous administration of iodine labeled compound; type: ADME, organism-based; conditions: in vivo, 1 h
In short: (§1)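 Male Sprague–Dawley rats (225–300 g) under ketamine anaesthesia were given [123I]ZIENT (10 μCi) in 0.2 mL 10% EtOH/0.9% NaCl into the tail vein, with a saline flush. Hypothalamus, prefrontal cortex, striatum, pons and cerebellum were dissected and gamma-counted. % injected dose/g came from decay-corrected counts against the diluted injected dose, and region/cerebellum ratios were taken from these. Mean ± SE, n=4–5.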

Rattus norvegicus [2] = assay: Distribution of radioactivity in rat blood 120 min after intravenous administration of iodine labeled compound; type: ADME, organism-based; conditions: in vivo, 2 h
In short: (§2)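 Male Sprague–Dawley rats (225–300 g) under ketamine received 10 µCi radioligand in 0.2 mL 10% EtOH/0.9% NaCl via tail vein, then a saline flush. Killed by cardiac excision at set times. Organs were excised, weighed and gamma-counted. % dose/g was taken against diluted injectate. Mean ± SE and range, n=4 (5 min) or 5 (30–120 min).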

Rattus norvegicus [3] = assay: Distribution of radioactivity in rat blood 30 min after intravenous administration of iodine labeled compound; type: ADME, organism-based; conditions: in vivo, 0.5 h; in short: as §2
Rattus norvegicus [4] = assay: Distribution of radioactivity in rat brain 120 min after intravenous administration of iodine labeled compound; type: ADME, organism-based; conditions: in vivo, 2 h
Rattus norvegicus [5] = assay: Distribution of radioactivity in rat brain 5 min after intravenous administration of iodine labeled compound; type: ADME, organism-based; conditions: in vivo
Rattus norvegicus [6] = assay: Distribution of radioactivity in rat brain region prefrontal cortex 60 min after intravenous administration of iodine labeled compound in presence of reboxetine blocker in study 2; type: ADME, organism-based; conditions: in vivo, 1 h
In short: (§3)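 Male Sprague–Dawley rats (250–300 g), ketamine-anesthetized. Blocker (2 mg/kg) or none was given iv 15 min before tail-vein radioligand (10 µCi in 0.2 mL 10% EtOH/saline). Rats were killed at 60 min with im pentobarbital. Brain regions were dissected, weighed and gamma-counted. % dose/g was taken from decay-corrected, background-subtracted counts versus the injected dose.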

Rattus norvegicus [7] = assay: Distribution of radioactivity in rat brain region striatum 60 min after intravenous administration of iodine labeled compound in absence of blocker in study 2; type: ADME, organism-based; conditions: in vivo, 1 h
In short: (§4)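 Male Sprague–Dawley rats (250–300 g), ketamine-anaesthetised, received [123I]ZIENT (10 μCi) in 0.2 mL 10% ethanol/0.9% NaCl via the tail vein. […] Rats were killed at 60 min with pentobarbital, brain regions dissected and gamma-counted. Values are % dose/g from decay-corrected, background-subtracted counts against the diluted injected dose.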

Rattus norvegicus [8] = assay: Distribution of radioactivity in rat brain region striatum 60 min after intravenous administration of iodine labeled compound in presence of RTI-113 blocker in study 1; type: ADME, organism-based; conditions: in vivo, 1 h; in short: as §4
Rattus norvegicus [9] = assay: Ratio of distribution of radioactivity in rat brain region striatum and cerebellum 60 min after intravenous administration of iodine labeled compound in presence of RTI-113 blocker in study 1; type: ADME, organism-based; conditions: in vivo, 1 h
Rattus norvegicus [10] = assay: Ratio of distribution of radioactivity in rat brain striatum and cerebellum 120 min after intravenous administration of iodine labeled compound; type: ADME, organism-based; conditions: in vivo, 2 h
In short: (§5)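 Male Sprague–Dawley rats (225–300 g), ketamine anesthesia, injected via tail vein with [123I]ZIENT (10 μCi in 0.2 mL 10% EtOH/0.9% NaCl, 0.4 mL saline flush). Killed at 5, 30, 60 or 120 min. Striatum and cerebellum dissected, weighed, γ-counted. Decay-corrected %injected dose/g taken against diluted injectate. Ratio is striatum over cerebellum. Four or five rats per time point, mean ± standard error.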

Rattus norvegicus [11] = assay: Ratio of distribution of radioactivity in rat brain striatum and cerebellum 5 min after intravenous administration of iodine labeled compound; type: ADME, organism-based; conditions: in vivo; in short: as §5
Rattus norvegicus [12] = assay: Ratio of distribution of radioactivity in rat brain region hypothalamus and cerebellum 60 min after intravenous administration of iodine labeled compound in presence of reboxetine blocker in study 2; type: ADME, organism-based; conditions: in vivo, 1 h
Rattus norvegicus [13] = assay: Distribution of radioactivity in rat brain region hypothalamus 60 min after intravenous administration of iodine labeled compound in presence of fluvoxamine blocker in study 1; type: ADME, organism-based; conditions: in vivo, 1 h; in short: as §3
Rattus norvegicus [14] = assay: Distribution of radioactivity in rat brain region pons 60 min after intravenous administration of iodine labeled compound in absence of blocker in study 1; type: ADME, organism-based; conditions: in vivo, 1 h; in short: as §3
Rattus norvegicus [15] = assay: Distribution of radioactivity in rat brain hypothalamus 5 min after intravenous administration of iodine labeled compound; type: ADME, organism-based; conditions: in vivo
In short: (§6)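 Male Sprague–Dawley rats (225–300 g) under ketamine received 10 µCi radioligand iv (tail vein) in 10% EtOH/saline. Hypothalamus, prefrontal cortex, striatum, pons and cerebellum were dissected, weighed and gamma-counted. % injected dose/g was taken from decay-corrected counts versus diluted dose. Mean ± SE and range, n=5 (5, 30 min) or 4 (60, 120 min).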

Rattus norvegicus [16] = assay: Distribution of radioactivity in rat brain pons 30 min after intravenous administration of iodine labeled compound; type: ADME, organism-based; conditions: in vivo, 0.5 h; in short: as §6
Rattus norvegicus [17] = assay: Distribution of radioactivity in rat brain pons 5 min after intravenous administration of iodine labeled compound; type: ADME, organism-based; conditions: in vivo; in short: as §6
Rattus norvegicus [18] = assay: Distribution of radioactivity in rat brain region cerebellum 60 min after intravenous administration of iodine labeled compound in absence of blocker in study 1; type: ADME, organism-based; conditions: in vivo, 1 h; in short: as §3
Rattus norvegicus [19] = assay: Ratio of distribution of radioactivity in rat brain region pons and cerebellum 60 min after intravenous administration of iodine labeled compound in presence of fluvoxamine blocker in study 1; type: ADME, organism-based; conditions: in vivo, 1 h
Rattus norvegicus [20] = assay: Distribution of radioactivity in rat brain region hypothalamus 60 min after intravenous administration of iodine labeled compound in absence of blocker in study 2; type: ADME, organism-based; conditions: in vivo, 1 h; in short: as §3
Rattus norvegicus [21] = assay: Distribution of radioactivity in rat brain region hypothalamus 60 min after intravenous administration of iodine labeled compound in presence of RTI-113 blocker in study 1; type: ADME, organism-based; conditions: in vivo, 1 h; in short: as §3
Rattus norvegicus [22] = assay: Distribution of radioactivity in rat liver 60 min after intravenous administration of iodine labeled compound; type: ADME, organism-based; conditions: in vivo, 1 h
In short: (§7)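 Tail-vein injection of [123I]ZIENT (10 μCi in 0.2 mL 10% EtOH/0.9% NaCl, then 0.4 mL saline flush) into ketamine-anaesthetised male Sprague–Dawley rats (225–300 g). Animals were killed by cardiac excision at set times. Organs were excised, rinsed, blotted, weighed and gamma-counted. % dose/g was calculated against diluted aliquots of injectate. Mean ± SE, n=4–5.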

Rattus norvegicus [23] = assay: Distribution of radioactivity in rat lung 30 min after intravenous administration of iodine labeled compound; type: ADME, organism-based; conditions: in vivo, 0.5 h; in short: as §7
Rattus norvegicus [24] = assay: Distribution of radioactivity in rat lung 60 min after intravenous administration of iodine labeled compound; type: ADME, organism-based; conditions: in vivo, 1 h; in short: as §7
Rattus norvegicus [25] = assay: Distribution of radioactivity in rat muscle tissue 5 min after intravenous administration of iodine labeled compound; type: ADME, organism-based; conditions: in vivo; in short: as §7
Rattus norvegicus [26] = assay: Distribution of radioactivity in rat testis 5 min after intravenous administration of iodine labeled compound; type: ADME, organism-based; conditions: in vivo; in short: as §7
Rattus norvegicus [27] = assay: Distribution of radioactivity in rat thyroid 30 min after intravenous administration of iodine labeled compound; type: ADME, organism-based, Thyroid gland; conditions: in vivo, 0.5 h; in short: as §7
Rattus norvegicus [28] = assay: Distribution of radioactivity in rat thyroid 60 min after intravenous administration of iodine labeled compound; type: ADME, organism-based, Thyroid gland; conditions: in vivo, 1 h; in short: as §7
Rattus norvegicus [29] = assay: Ratio of distribution of radioactivity in rat brain prefrontal cortex and cerebellum 60 min after intravenous administration of iodine labeled compound; type: ADME, organism-based; conditions: in vivo, 1 h; in short: as §1
Rattus norvegicus [30] = assay: Ratio of distribution of radioactivity in rat brain region pons and cerebellum 60 min after intravenous administration of iodine labeled compound in absence of blocker in study 2; type: ADME, organism-based; conditions: in vivo, 1 h
[31] = target: Sodium-dependent serotonin transporter (Homo sapiens, UniProt P31645); assay: In vitro competitive binding versus [3H]citalopram in murine kidney cells transfected with cDNA for human serotonin transporter (SERT); type: cell-based
Rattus norvegicus [32] = assay: Distribution of radioactivity in rat brain hypothalamus 60 min after intravenous administration of iodine labeled compound; type: ADME, organism-based; conditions: in vivo, 1 h; in short: as §6

Sequence of Sodium-dependent serotonin transporter (P31645 whole entry): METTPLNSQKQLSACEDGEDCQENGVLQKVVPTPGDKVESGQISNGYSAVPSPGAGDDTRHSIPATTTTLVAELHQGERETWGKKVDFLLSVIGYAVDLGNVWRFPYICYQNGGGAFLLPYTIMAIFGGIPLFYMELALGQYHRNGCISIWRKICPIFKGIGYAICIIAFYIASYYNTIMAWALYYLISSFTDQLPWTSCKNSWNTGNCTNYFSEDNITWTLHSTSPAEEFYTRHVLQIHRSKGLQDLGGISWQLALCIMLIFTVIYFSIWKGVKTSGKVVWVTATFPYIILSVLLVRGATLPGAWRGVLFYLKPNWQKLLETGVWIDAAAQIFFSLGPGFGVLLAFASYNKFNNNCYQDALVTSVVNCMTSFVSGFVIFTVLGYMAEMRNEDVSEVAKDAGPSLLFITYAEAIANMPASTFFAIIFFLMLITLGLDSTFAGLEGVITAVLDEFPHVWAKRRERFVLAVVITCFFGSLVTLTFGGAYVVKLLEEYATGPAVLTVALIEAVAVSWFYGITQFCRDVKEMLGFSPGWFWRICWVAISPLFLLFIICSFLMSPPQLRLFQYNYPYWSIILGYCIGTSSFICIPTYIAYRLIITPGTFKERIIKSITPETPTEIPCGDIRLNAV

Question: With COC(=O)[C@@H]1C2CCC(C[C@@H]1c1ccc(/C=C\I)cc1)N2 (some centres not stated) as the molecule, how does the “Distribution (dose/g)” value (Rattus norvegicus [1]) read?
Answer: 0.68%

Question: And the “Distribution (dose/g)” value (Rattus norvegicus [2])?
Answer: 0.31%

Question: What about the “Distribution (dose/g)” value (Rattus norvegicus [3]) of the same molecule?
Answer: 0.4%

Question: And the “Distribution (dose/g)” value (Rattus norvegicus [4])?
Answer: 0.39%

Question: What about the “Distribution (dose/g)” value (Rattus norvegicus [5]) of the same molecule?
Answer: 0.83%

Question: What about the “Distribution (dose/g)” value (Rattus norvegicus [6]) of the same molecule?
Answer: 0.69%

Question: And the “Distribution (dose/g)” value (Rattus norvegicus [7])?
Answer: 0.63%

Question: What about the “Distribution (dose/g)” value (Rattus norvegicus [8]) of the same molecule?
Answer: 0.64%

Question: What about the “Distribution (dose/g)” value (Rattus norvegicus [9]) of the same molecule?
Answer: 2.56%

Question: And the “Distribution (dose/g)” value (Rattus norvegicus [10])?
Answer: 4%

Question: And the “Distribution (dose/g)” value (Rattus norvegicus [11])?
Answer: 1.21%

Question: And the “Distribution (dose/g)” value (Rattus norvegicus [12])?
Answer: 2.83%

Question: And the “Distribution (dose/g)” value (Rattus norvegicus [13])?
Answer: 0.31%

Question: What about the “Distribution (dose/g)” value (Rattus norvegicus [14]) of the same molecule?
Answer: 0.62%

Question: What about the “Distribution (dose/g)” value (Rattus norvegicus [15]) of the same molecule?
Answer: 0.58%

Question: And the “Distribution (dose/g)” value (Rattus norvegicus [16])?
Answer: 0.6%

Question: What about the “Distribution (dose/g)” value (Rattus norvegicus [17]) of the same molecule?
Answer: 0.59%

Question: And the “Distribution (dose/g)” value (Rattus norvegicus [18])?
Answer: 0.24% and 0.19%

Question: What about the “Distribution (dose/g)” value (Rattus norvegicus [19]) of the same molecule?
Answer: 1.47%

Question: What about the “Distribution (dose/g)” value (Rattus norvegicus [20]) of the same molecule?
Answer: 0.75%

Question: What about the “Distribution (dose/g)” value (Rattus norvegicus [21]) of the same molecule?
Answer: 0.8%

Question: And the “Distribution (dose/g)” value (Rattus norvegicus [22])?
Answer: 0.22%

Question: What about the “Distribution (dose/g)” value (Rattus norvegicus [23]) of the same molecule?
Answer: 1.59%

Question: What about the “Distribution (dose/g)” value (Rattus norvegicus [24]) of the same molecule?
Answer: 1.41%

Question: And the “Distribution (dose/g)” value (Rattus norvegicus [25])?
Answer: 0.23%

Question: And the “Distribution (dose/g)” value (Rattus norvegicus [26])?
Answer: 0.21%

Question: What about the “Distribution (dose/g)” value (Rattus norvegicus [27]) of the same molecule?
Answer: 0.49%

Question: What about the “Distribution (dose/g)” value (Rattus norvegicus [28]) of the same molecule?
Answer: 0.8%

Question: And the “Distribution (dose/g)” value (Rattus norvegicus [29])?
Answer: 3.28%

Question: What about the “Distribution (dose/g)” value (Rattus norvegicus [30]) of the same molecule?
Answer: 2.79%

Question: What about the Ki [31] of the same molecule?
Answer: 0.05 nM

Question: And the “Distribution (dose/g)” value (Rattus norvegicus [32])?
Answer: 0.77%
